# Test results as given in publication PMC6916675 (Cancer Management and Research, 2019).
# Entries after “also recorded” stand apart in the source; their conditions may differ.
# Tests used:
# [1] = test system: advanced solid or hematologic malignancies; assay: Antitumor efficacy; assay type: in vivo, human
# Method in brief: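 Investigators assessed response by RECIST 1.1, RANO, updated IWCLL or PCWG2 criteria. Solid tumours were restaged by CT or MRI after cycles 2, 4, 6, 9 and 12, every 6 cycles thereafter, and at end of treatment. Patients meeting IWCLL criteria but with persistent lymphocytosis were classed non-IWCLL. Best overall response frequency was tabulated. BA/FE substudy: 12 solid-tumour patients (GBM excluded).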
# [2] = Plasma pharmacokinetics of CC-115; assay type: in vivo, human; details: for AUC(0-inf) / Vd/F / AUC / Cmax / Tmax: human, plasma, oral; for Cmax: Plasma Cmax, mean (CV%); for Tmax: Plasma Tmax, median (min, max)
# [3] = Safety and tolerability in Phase I patients; assay type: in vivo, human
# [4] = Distribution of CC-115 to GBM tumor tissue; assay type: in vivo; details: human, GBM tumor tissue and plasma, oral, 10 mg BID
# [5] = Urinary excretion of CC-115; assay type: in vivo, human; details: for Fe (fraction excreted unchanged in urine), mean (CV%) / Urine Ae24, mean (CV%): first dose
# [6] = test system: pAKT; assay: Immunohistochemistry of paired tumor biopsies, pAKT; assay type: in vivo, human; details: before treatment vs after approximately 15 days of treatment
# [7] = test system: mTORC1 (p4E-BP1.T37/T46); assay: p4E-BP1 biomarker inhibition in stimulated blood monocytes; assay type: in vivo, human
# Method in brief: (§1)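 Blood sampled predose and up to 5 hrs postdose on cycle 1 days 1 and 15, plus around tumour biopsy (days 15–21). Markers: p4E-BP1 T37/T46 (mTORC1) and pAKT S473 (mTORC2). In Part B, CD14+ monocytes were stimulated with anti-IgD plus lipopolysaccharide (37°C, 15 min) and analysed by flow cytometry. Signal was expressed as molecules of equivalent fluorescein.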
# [8] = Bioavailability/food effect; assay type: in vivo, human; details: single oral dose with high-fat meal vs fasted
# [9] = test system: mTORC2 (pAKT.S473); assay: pAKT biomarker inhibition in stimulated blood monocytes; assay type: in vivo, human
# Method in brief: as §1
# [10] = test system: p4EBP1; assay: Immunohistochemistry of paired tumor biopsies, p4EBP1; assay type: in vivo, human; details: before treatment vs after approximately 15 days of treatment
# [11] = Part A, efficacy evaluable n=39
# [12] = 8 mg, first dose, 8 mg QD, n = 6
# [13] = 8 mg, multiple doses, 8 mg QD, n = 7
# [14] = 10 mg, first dose, 10 mg BID, n = 6
# [15] = 10 mg, multiple doses, 10 mg BID, n = 7
# [16] = 15 mg, first dose, 15 mg BID, n = 6
# [17] = 15 mg, multiple doses, 15 mg BID, n = 5
# [18] = 16 mg, first dose, 16 mg QD, n = 6
# [19] = 16 mg, multiple doses, 16 mg QD, n = 8
# [20] = 25 mg, first dose, 25 mg QD, n = 7
# [21] = 25 mg, multiple doses, 25 mg QD, n = 5
# [22] = 40 mg, first dose, 40 mg QD, n = 6
# [23] = 40 mg, multiple doses, 40 mg QD, n = 4
# [24] = Part A, repeat once-daily administration
# [25] = patient with endometrial cancer (complete response)
compound,measurement,setting,value
CCN1C(=O)CNc2ncc(-c3ccc(-c4nc[nH]n4)nc3C)nc21 [CC-115],"Stable disease, patients",[1]; BA/FE substudy,4 patients
same,"Partial response (unconfirmed), patients","[1]; BA/FE substudy, breast carcinoma (5 patients)",2 patients
same,"Stable disease, patients","[1]; BA/FE substudy, breast malignancies",1 patients
same,"Stable disease, patients","[1]; BA/FE substudy, ovarian malignancies",2 patients
same,"Stable disease, patients","[1]; BA/FE substudy, rectal malignancies",1 patients
same,Disease control rate (DCR),[1]; [11],51%
same,Overall response rate (ORR),[1]; [11],5%
same,6-month PFS,"[1]; Part B, CLL/SLL",86%
same,Best response of SD by IWCLL and non-IWCLL criteria,"[1]; Part B, CLL/SLL, June 2017",25%
same,PR by IWCLL criteria,"[1]; Part B, CLL/SLL, June 2017",25%
same,PR by non-IWCLL criteria (persistent lymphocytosis),"[1]; Part B, CLL/SLL, June 2017",38%
same,Best response of SD,"[1]; Part B, CRPC, 11 efficacy evaluable patients",64%
same,6-month PFS rate,"[1]; Part B, ES",0%
same,Best response of SD,"[1]; Part B, ES n=9",22%
same,Best response of nonprogression,"[1]; Part B, GBM, 14 evaluable patients",21%
same,Best response of SD,"[1]; Part B, HNSCC n=17",53%
same,Time in complete remission / tumor-free,"[1]; one patient with endometrial cancer, 10 mg BID reduced to 8 mg BID",> 4 years
same,AUC(0-inf),[2]; 8 mg,237 ng·h/mL
same,Vd/F,[2]; 8 mg,294 L
same,AUC,"[2]; 8 mg, Plasma AUC12, mean (CV%), first dose, 8 mg QD, n = 6",180 ng·h/mL
same,AUC,"[2]; 8 mg, Plasma AUC24, mean (CV%), first dose, 8 mg QD, n = 6",236 ng·h/mL
same,Cmax,[2]; [12],36.1 ng/mL
same,Cmax,[2]; [13],40.9 ng/mL
same,Tmax,[2]; [12],1.5 h
same,Tmax,[2]; [13],1.5 h
same,AUC(0-inf),[2]; 10 mg,605 ng·h/mL
same,Vd/F,[2]; 10 mg,189 L
same,Cmax,[2]; [14],51.8 ng/mL
same,Cmax,[2]; [15],75.2 ng/mL
same,Tmax,[2]; [14],2.25 h
same,Tmax,[2]; [15],1.42 h
same,AUC(0-inf),[2]; 15 mg,1310 ng·h/mL
same,Vd/F,[2]; 15 mg,173 L
same,Cmax,[2]; [16],134 ng/mL
same,Cmax,[2]; [17],162 ng/mL
same,Tmax,[2]; [16],1.04 h
same,Tmax,[2]; [17],1.52 h
same,AUC(0-inf),[2]; 16 mg,625 ng·h/mL
same,Vd/F,[2]; 16 mg,264 L
same,Cmax,[2]; [18],88.7 ng/mL
same,Cmax,[2]; [19],118 ng/mL
same,Tmax,[2]; [18],2.95 h
same,Tmax,[2]; [19],1.65 h
same,AUC(0-inf),[2]; 25 mg,1910 ng·h/mL
same,Vd/F,[2]; 25 mg,149 L
same,Cmax,[2]; [20],173 ng/mL
same,Cmax,[2]; [21],198 ng/mL
same,Tmax,[2]; [20],3 h
same,Tmax,[2]; [21],1.52 h
same,AUC(0-inf),[2]; 40 mg,2130 ng·h/mL
same,Vd/F,[2]; 40 mg,201 L
same,Cmax,[2]; [22],167 ng/mL
same,Cmax,[2]; [23],244 ng/mL
same,Tmax,[2]; [22],2.25 h
same,Tmax,[2]; [23],3 h
same,Increase of Cmax and AUC∞ with dose,[2]; single and multiple doses ranging from 4 to 40 mg,"linear, dose-proportional"
same,Drug-related AE: diarrhea,[3]; Part A,25%
same,Drug-related AE: fatigue,[3]; Part A,50%
same,Drug-related AE: hyperglycemia,[3]; Part A,23%
same,Drug-related AE: nausea,[3]; Part A,41%
same,Drug-related AE: vomiting,[3]; Part A,41%
same,"Grade 3 toxicities, patients",[3]; Part A,41%
same,Grade 3 toxicity: fatigue,[3]; Part A,7%
same,Grade 3 toxicity: hypertriglyceridemia,[3]; Part A,5%
same,Grade 3 toxicity: hypophosphatemia,[3]; Part A,7%
same,Grade 3 toxicity: maculopapular rash,[3]; Part A,5%
same,Grade 3 toxicity: stomatitis,[3]; Part A,5%
same,Patients requiring dose reduction from initially assigned dose levels,[3]; Part A,39%
same,Patients requiring drug interruption,[3]; Part A,93%
same,Patients who discontinued treatment due to AEs,[3]; Part A,7%
same,Patients with ≥1 drug-related AE,[3]; Part A,93%
same,Dose-limiting toxicities (increased transaminases and stomatitis),"[3]; Part A, 15 mg BID",2 DLTs
same,"Dose-limiting toxicity (thrombocytopenia), patients","[3]; Part A, 16 mg QD",1 patient
same,"Dose-limiting toxicity (stomatitis), patients","[3]; Part A, 25 mg QD",1 patient
same,"Dose-limiting toxicities (hyperglycemia, asthenia, and fatigue), patients","[3]; Part A, 40 mg QD",2 of 6 patients
same,Maximum-tolerated dose (MTD),"[3]; Part A, once-daily schedule",25 mg QD
same,Non-tolerated dose (NTD),"[3]; Part A, once-daily schedule",40 mg QD
same,Maximum-tolerated dose (MTD),"[3]; Part A, twice-daily schedule",10 mg BID
same,Non-tolerated dose (NTD),"[3]; Part A, twice-daily schedule",15 mg BID
same,"Patients requiring ≥1 dose reduction, range over cohorts",[3]; Part B overall,40–93%
same,Patients with dose reductions,"[3]; Part B, GBM",93%
same,Kp,[4],0.713
same,Excreted in urine,[5]; Part A,Less than 1%
same,"Fe (fraction excreted unchanged in urine), mean (CV%)","[5]; 8 mg QD, n = 6",0.25 (66) %
same,"Urine Ae24, mean (CV%)","[5]; 8 mg QD, n = 6","19,748 (66) ng"
same,"Fe (fraction excreted unchanged in urine), mean (CV%)","[5]; 10 mg BID, n = 6",0.53 (108) %
same,"Urine Ae24, mean (CV%)","[5]; 10 mg BID, n = 6","53,259 (108) ng"
same,"Fe (fraction excreted unchanged in urine), mean (CV%)","[5]; 15 mg BID, n = 6",0.72 (53) %
same,"Urine Ae24, mean (CV%)","[5]; 15 mg BID, n = 6","107,283 (53) ng"
same,"Fe (fraction excreted unchanged in urine), mean (CV%)","[5]; 16 mg QD, n = 6",0.33 (108) %
same,"Urine Ae24, mean (CV%)","[5]; 16 mg QD, n = 6","52,491 (108) ng"
same,"Fe (fraction excreted unchanged in urine), mean (CV%)","[5]; 25 mg QD, n = 7",0.41 (79) %
same,"Urine Ae24, mean (CV%)","[5]; 25 mg QD, n = 7","103,312 (79) ng"
same,"Fe (fraction excreted unchanged in urine), mean (CV%)","[5]; 40 mg QD, n = 6",0.34 (55) %
same,"Urine Ae24, mean (CV%)","[5]; 40 mg QD, n = 6","136,157 (55) ng"
same,Inhibition of pAKT in paired tumor biopsies,[6],"Moderate, not statistically significant, inhibition"
same,Median biomarker (p4E-BP1),"[7]; 10 mg BID cohort, after 3 hrs",35%
same,Dose above which mTORC1 (p4E-BP1) was inhibited in peripheral blood monocytes,[7]; [24],> 4 mg QD
same,Median decrease of p4E-BP1,"[7]; Part B, 10 mg BID, day 15",34%
same,Inhibition of p4E-BP1,[7]; [25],51%
same,Time for which p4E-BP1 inhibition was sustained,[7]; postdose,at least 5 hrs
same,Decrease in Cmax on co-administration of the tablet with food,[8],~ 40%
same,Delay in Tmax on co-administration of the tablet with food,[8],3.5 h
same,Total exposure (AUC∞) fed versus fasted,[8],similar; also recorded: comparable
same,Median biomarker (pAKT),"[9]; 10 mg BID cohort, after 3 hrs",84%
same,Dose above which mTORC2 (pAKT) was inhibited in peripheral blood monocytes,[9]; [24],> 4 mg QD
same,Median decrease of pAKT,"[9]; Part B, 10 mg BID, day 15",80%
same,Inhibition of pAKT,[9]; [25],85%
same,Time for which pAKT inhibition was sustained,[9]; postdose,at least 5 hrs
same,Inhibition of p4EBP1 in paired tumor biopsies,[10],"Moderate, not statistically significant, inhibition"
